Assay results of several laboratories.
Sample: plasma

`CC(C)c1nc(N(C)S(C)(=O)=O)nc(-c2ccc(F)cc2)c1/C=C/[C@@H](O)C[C@@H](O)CC(=O)O` gave an AUC of 60.3 ng·h/mL (human; oral; 10 mg).
`CC(=O)N(C)[C@H]1CCN(C(=O)c2cnc3c(c2)C[C@](C)(c2ccc(F)cc2)N3)C1` gave an AUC(0-inf) of 3.99 µM·h (male human; oral; 30 mg; multiple doses, once daily).
`COc1ccc(F)cc1C(=O)NCc1ccc(-c2nn([C@@H](C)C(F)(F)F)c(N)c2C(N)=O)cc1` gave an AUC(0-inf) of 85100 ng·h/mL (human; oral; 200 mg; single dose, fasted, healthy volunteers).
The AUC(0-inf) of `COc1ccc2c(c1)CN(C(=O)CCN1CCC(Cc3ccccc3)CC1)CC[S@@+]2[O-]` is reported as 3240 ng·h/mL (male human; intravenous; 0.6 mg/kg; healthy volunteers).
The AUC(0-inf) of `OC[C@H]1O[C@@H](c2cc(Cc3ccc(C4CC4)cc3)c(Cl)c3c2CCO3)[C@H](O)[C@@H](O)[C@@H]1O` is reported as 33.3 ng·h/mL (human; oral; 0.3 mg; single dose, fasted).
For `CC(C)n1c(C2CCNCC2)nc2c([N+](=O)[O-])c(Br)c(Br)cc21`, the AUC(0-t) was 2880 ng·h/mL (human; oral; 150 mg; patients).
The AUC(0-inf) of `C=CC(=O)NC1CCN(c2ncc3ncnc(Nc4ccc(Oc5ccc6c(c5)ncn6C)c(C)c4)c3n2)CC1` is reported as 0.00269 µM·h (male human; intravenous; 100 µg; single dose, healthy volunteers).
`O=C(COc1ccc(Cl)cc1)NC12CC(c3nnc([C@H]4C[C@@H](OC(F)(F)F)C4)o3)(C1)C2` has an AUC of 141 µM·h (human; oral; 145 mg; multiple doses, once daily, steady state, healthy volunteers).
For `COc1ccc(-c2c(Nc3ccccn3)[nH]c3c(C4=CCCCC4)c(-c4ccccc4)nn3c2=O)cc1`, the AUC(0-t) was 108000 ng·h/mL (human; oral; 200 mg once daily; multiple doses, steady state, patients).
